# The list is not random: actives were taken first. Their share in the collection is about 2.7%.
# PAFAH1B2 FP inh – PAFAH1B2 (human) inhibition. P68402. recombinant PAFAH1B2, FP-rhodamine activity probe, fluorescence polarization. inhibition, % at 3.39 µM. 340,000 compounds, 1.2% hits;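 active means inhibition above the mean of all tested compounds plus 3 SD, cut at about 24% in these data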;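 further: 0% = enzyme with DMSO and 100% = wells lacking PAFAH1B2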
# RBBP9 inh – blocks human serine hydrolase RBBP9. inhibition, % at 7.94 µM. 220,000 compounds, 0.2% hits. O75884. recombinant RBBP9, FP-Rh probe fluorescence polarization. AID 1515;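 active means inhibition above the campaign mean of all tested compounds plus 3 SD, cut at about 14% in these data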;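 further: plate controls were DMSO wells with RBBP9 for no effect and wells lacking RBBP9 protein for full effect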
# Target sequence (O75884 whole entry, looked up): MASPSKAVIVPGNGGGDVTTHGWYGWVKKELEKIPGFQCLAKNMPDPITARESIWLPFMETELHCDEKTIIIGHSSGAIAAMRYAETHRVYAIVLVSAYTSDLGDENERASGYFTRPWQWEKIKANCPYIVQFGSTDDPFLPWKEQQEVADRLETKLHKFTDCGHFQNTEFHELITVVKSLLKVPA
#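 System: RBBP9 protein | Quantity: 2.5 µM RBBP9 dispensing solution, before mixing | Reagent: FP-Rh probe, 375 nM dispensing solution | Timing: Enzyme-compound preincubation 30 min, then probe labeling 45 min, 25 °C | Measured by: Fluorescence polarization | Read-out: % inhibition | Replication: One well per compound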
# PAFAH1B3 FP inh – blocks human PAF acetylhydrolase 1B catalytic subunit 3. Q15102. recombinant PAFAH1B3, FP-rhodamine probe, fluorescence polarization. inhibition, % at 3.39 µM. 340,000 compounds, 0.28% hits;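 active means inhibition above the screen-wide average of all tested compounds plus 3 SD, cut at about 25% in these data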;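 further: 0% = enzyme with DMSO only and 100% = wells lacking PAFAH1B3 protein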
# PAFAH2 FP inh – inhibitors of human PAFAH2; Q99487; recombinant PAFAH2, FP-rhodamine activity probe, fluorescence polarization; inhibition, % at 3.39 µM; 340,000 compounds, 0.99% hits; AID 492956;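 active means inhibition above the mean over all tested compounds plus 3 SD, cut at about 30% in these data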;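 further: inhibitors block probe labeling of enzyme so polarization drops; 0% = enzyme with DMSO and 100% = wells lacking PAFAH2 protein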
# pPAFAH FP inh – pPAFAH (human) enzyme inhibition | inhibition, % at 3.39 µM | AID 463082 | Q13093 | recombinant pPAFAH, FP-rhodamine probe fluorescence polarization | 330,000 compounds, 1.5% hits;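 active means inhibition above the mean inhibition across the screen plus 3 SD, cut at about 25% in these data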;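 further: inhibitors block binding of the rhodamine activity-based probe so polarization drops; 0% = enzyme with DMSO and 100% = wells lacking pPAFAH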
# Target sequence (Q13093 whole entry, looked up): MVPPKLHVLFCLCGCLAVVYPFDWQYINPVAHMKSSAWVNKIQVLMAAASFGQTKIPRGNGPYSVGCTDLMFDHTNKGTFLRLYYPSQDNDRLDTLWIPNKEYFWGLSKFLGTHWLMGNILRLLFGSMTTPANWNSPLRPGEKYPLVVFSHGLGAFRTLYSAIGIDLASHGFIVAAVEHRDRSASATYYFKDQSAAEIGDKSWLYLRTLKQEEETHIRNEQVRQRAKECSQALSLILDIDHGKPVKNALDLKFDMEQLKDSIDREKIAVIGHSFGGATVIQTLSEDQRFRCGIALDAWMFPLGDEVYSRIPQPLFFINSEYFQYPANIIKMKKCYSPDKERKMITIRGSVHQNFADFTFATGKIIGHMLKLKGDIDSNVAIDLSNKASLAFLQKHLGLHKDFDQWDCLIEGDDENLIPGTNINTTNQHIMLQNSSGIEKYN
# Active calls of the source: *; x = not tested or not shown.
SMILES,PAFAH1B2 FP inh,RBBP9 inh,PAFAH1B3 FP inh,PAFAH2 FP inh,pPAFAH FP inh
CN(Cc1ccccc1)CC(O)CN(C)Cc1ccccc1,3,x,9,-6,x
Cc1cccc(C(=O)NC(=S)Nc2cccc3nc(C)ccc23)c1,0,x,-3,-2,4
C=C(C)COc1ccc2c(C)c(CC(=O)OC)c(=O)oc2c1C,6,11,-2,9,8
COc1ccc2sc(-c3ccc(N(C)C)cc3)c(C#CCCO)c2c1,5,x,13,5,26*
CCSc1nc(C)c(C)c(=O)[nH]1,2,-9,10,2,x
O=C(c1ccc(OC2CCN(CCc3ccccc3)CC2)cc1)N1CCCC(CO)C1 (stereo unspecified),4,-2,3,2,4
COc1ccccc1N(C)S(=O)(=O)c1ccc(C(=O)OCC(=O)NCCC2=CCCCC2)cc1,-2,-4,-5,16,1
CN1CCN(NC(=O)c2ccc(Cl)s2)CC1,-1,-3,-1,-2,6
CC(C)=CCCC(C)CN1CCC(n2nccc2NC(=O)C2CCCC2)CC1 (stereo unspecified),5,x,9,3,0
O=C(Cc1ccc(Cl)cc1Cl)Nc1cccc(S(=O)(=O)Nc2ccccc2F)c1,21,-8,-8,-6,27*
CN(C)CCNC(=O)c1cccc(S(=O)(=O)Nc2ccc(F)cc2)c1,0,-9,2,-7,25*
C=CC[C@H](CC(=O)N(CCO)Cc1ccccc1)C(=O)N[C@@H](C)COC(=O)[C@@H](CC=C)Cc1ccc(F)cc1,26*,x,6,-10,4
C[C@H](CO)N1C[C@H](C)[C@@H](CN(C)S(=O)(=O)c2cccs2)Oc2c(NS(=O)(=O)c3cn(C)cn3)cccc2C1=O,0,x,12,11,2
CCCCN(C(=O)c1cccc(S(=O)(=O)N2CC(C)OC(C)C2)c1)c1c(N)n(CCCC)c(=O)[nH]c1=O (stereo unspecified),-2,x,-2,-4,-4
COC(=O)c1ccc(CN2CCN(CC=C(C)C)C(CCO)C2)cc1 (stereo unspecified),-3,0,3,-2,6
CC(=O)C[C@H](O)CC(=O)[C@H]1OC(=O)CCCCCCCCc2ccccc21,37*,x,-10,-6,-1
COc1ccc(-n2c(SC3CCOC3=O)nc3ccccc32)cc1 (stereo unspecified),4,5,-2,-2,31*
COc1ccc(Br)c(C(=O)OCC(=O)NC2CC2)c1,7,x,8,2,4
O=C(O)c1ccc(C(=O)O)c(C(=O)c2ccc(NC(=O)c3ccccc3)cc2)c1,9,x,8,1,-1
CCOc1cc(/C=N/n2cnnc2)ccc1OCC(=O)Nc1ccccc1OC,2,-9,4,5,4
O=C(NNC(=O)c1ccc(Br)s1)c1csc(N2CCOCC2)n1,6,x,8,15,8
O=C(c1cc(-c2ccc(Cl)cc2Cl)on1)N1CCCCCC1,5,x,7,7,4
CCC(=O)N(Cc1c(C)nn(-c2ccccc2)c1Cl)c1ccc(Cl)cc1,24*,-6,9,-9,7
CC(C)(C)[C@@H]1C=C(C(=O)O)[C@H](c2ccc(Cl)cc2)N1S(=O)(=O)c1ccccc1,27*,x,10,-1,5
COC(=O)CCCC1=CC2=CC(=O)C(C)(OC(=O)c3cccs3)C(=O)C2=CO1 (stereo unspecified),x,x,x,x,43*
SMILES,PAFAH1B2 FP inh,RBBP9 inh,PAFAH1B3 FP inh,PAFAH2 FP inh,pPAFAH FP inh
COc1ccc(OC)c(NC(=O)c2ccccc2SC)c1,1,4,10,4,-2
Nc1nc(-c2ccc(Br)cc2)cs1,83*,-5,6,3,8
Cc1ccccc1OCC(=O)OCC(=O)c1ccc[nH]1,3,x,0,5,5
CCc1ccc([C@@H]2CC=C(C(=O)O)[C@H](c3ccc(C(C)(C)C)cc3)N2S(=O)(=O)c2ccc(C)cc2)cc1,87*,x,5,9,18
CCOC(=O)c1c(NC(=O)c2ccc(N3C(=O)[C@@H]4[C@H](C3=O)[C@H]3C=C[C@@H]4C3)cc2)sc2c1CC(C)CC2 (stereo partly specified),-2,-2,2,3,-1
CCOC(=O)CN1C(=O)CC(c2ccccc2)C1=O (stereo unspecified),-3,x,7,9,6
Nc1nc(-c2ccccc2)cs1,39*,-2,6,0,2
Cc1ccc(NC(=O)NCc2ccccn2)c(C)c1,3,x,3,3,x
O=c1c2c(nc3n1CCCCC3)-c1ccccc1CC21CCCC1,28*,-6,-1,-1,2
COc1ccc(NS(=O)(=O)c2cccc(C(=O)NNC(=O)CNC(=O)c3ccccc3)c2)cc1,-2,x,5,-1,28*
Cc1ccccc1SCc1noc(C(=O)NCC2CCCO2)c1C(=O)O (stereo unspecified),9,-3,4,26,4
CCCCN(CCCNC(=O)C1CCN(S(=O)(=O)CC)CC1)c1ccccc1,3,3,-2,5,28*
O=C(Nc1ccc2c(c1)CCC2)c1ccc(Cl)nc1,19,-3,7,-5,0
COc1cc(/C=C2\S/C(=N/S(=O)(=O)c3ccc(C)cc3)NC2=O)c([N+](=O)[O-])cc1OC,15,-14,15,1,14
CC(C)(C)OC(=O)n1cc(CCO)c2ccccc21,4,x,8,3,-4
N/C(=N\OC(=O)CCCc1ccccc1)c1cccc([N+](=O)[O-])c1,26*,-1,4,-4,1
COc1ccc(CNC(=O)COc2ccc(S(=O)(=O)N3CCCCC3)cc2Cl)cc1,2,x,12,-6,10
COC(=O)c1ccc(C2Nc3cccc4cccc(c34)N2)cc1,-1,0,11,0,7
COc1ccc(C(=O)NC(=S)NCc2ccccc2)cc1OC,4,-7,9,-2,30*
CSc1nc2n(n1)C(C)C1=C(CCCC1=O)N2 (stereo unspecified),1,-7,4,-3,-1
O=C(Cn1nnc(-c2cc(C(F)(F)F)cc(C(F)(F)F)c2)n1)NNC(=S)Nc1ccc(Cl)cc1,10,-2,11,3,27*
O=C(CCc1c[nH]c2ccccc12)NCCc1ccc(Cl)cc1,28*,x,3,10,0
O=C(NNc1c2ccccc2nc2ccccc12)c1ccc(O)cc1,6,-6,5,9,16
CCN(CC)c1ccc(-c2nn3c(-c4ccccc4OC)nnc3s2)cc1,5,-11,-3,0,25*
